Measured values: ChEMBL document CHEMBL1128665, “Design, synthesis, and structure-activity relationship of novel dinucleotide analogs as agents against herpes and human immunodeficiency viruses” (J Med Chem, 1995)

What was measured:
[1] = compound: Nc1ncnc2c1ncn2COCCP(=O)(O)O[C@H]1[C@H](O)[C@H](n2cnc3c(N)ncnc32)O[C@@H]1CO; test: (§1) Km value was determined by competitive inhibition of Adenosine deaminase
Method in brief: (§2)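 Deamination rates of the nucleoside or nucleotide substrates were followed with calf mucosal adenosine deaminase (EC 3.5.4.4) in buffer solution. Km and Vmax, expressed relative to ara-A, were derived from these rates.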

[2] = compound: Nc1ncnc2c1ncn2COCCP(=O)(O)O; test: as §1; method in brief: as §2
[3] = compound: Nc1ncnc2c1ncn2[C@@H]1O[C@H](CO)[C@@H](O)[C@H]1O; test: as §1; method in brief: as §2
[4] = compound: Nc1ncnc2c1ncn2COCCO; test: as §1; method in brief: as §2
[5] = compound: COC(=O)C(C)NP(=O)(CCOCn1cnc2c(N)ncnc21)O[C@H]1[C@H](O)[C@H](n2cnc3c(N)ncnc32)O[C@@H]1CO; test: Km value was determined by competitive inhibition of Adenosine deaminase No reaction at 1500 uM

B1: Adenosine deaminase (Bos taurus), P56658 (protein)
chain: MAQTPAFNKPKVELHVHLDGAIKPETILYYGRKRGIALPADTPEELQNIIGMDKPLSLPEFLAKFDYYMPAIAGCREAVKRIAYEFVEMKAKDGVVYVEVRYSPHLLANSKVEPIPWNQAEGDLTPDEVVSLVNQGLQEGERDFGVKVRSILCCMRHQPSWSSEVVELCKKYREQTVVAIDLAGDETIEGSSLFPGHVKAYAEAVKSGVHRTVHAGEVGSANVVKEAVDTLKTERLGHGYHTLEDATLYNRLRQENMHFEVCPWSSYLTGAWKPDTEHPVVRFKNDQVNYSLNTDDPLIFKSTLDTDYQMTKNEMGFTEEEFKRLNINAAKSSFLPEDEKKELLDLLYKAYGMPSPASAEQCL
[1]
  Km: 166 µM
[2]
  Km: 248 µM
[3]
  Km: 45.3 µM
[4]
  Km: 138 µM
[5]
  Km: No reaction
